High-throughput results deposited in PubChem BioAssay by The Scripps Research Institute Molecular Screening Center.
The list is not random: actives were taken first. Their share in the collection is about 1.9%.
CHRM5 PAM: human M5 muscarinic receptor positive allosteric modulators, primary screen, CHO-K1 cells, Fluo-8 calcium fluorescence. Muscarinic acetylcholine receptor M5 (Homo sapiens), P08912. CHO-K1 hM5, ACh EC20 PAM; 0% = ACh EC20, 100% = ACh EC100. activation, % at 3 µM. hit rate 0.3% among 360,000. AID 624038, 2012;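 active = activation above the run cutoff, the mean activation of all test compounds plus 3 SD, cut at about 18% in these data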
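Probe or stimulus: acetylcholine, EC20 level; Assay system: human M5 receptor in CHO-K1 cells; Schedule: compound preincubation 140 s before EC20 acetylcholine addition; Technique: intracellular calcium via Fluo-8 fluorescence; Dosing: single-point, 3 µM nominal; Read-out basis: percent activation from peak-over-basal fluorescence ratio, scaled EC20-to-EC100 acetylcholine; Repeats: one well per compound, no replicates.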
CHRM4 antagonist: human M4 muscarinic receptor antagonists, primary screen, CHO cells, Fluo-8 calcium fluorescence; Muscarinic acetylcholine receptor M4 (Homo sapiens), P08173; hit rate 0.73% among 360,000; inhibition, % at 3 µM; CHO-hM4 cells, ACh EC80; AID 624125, 2012;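 active = inhibition above its plate's cutoff, the mean inhibition of sample wells plus 3 SD, cut at about 27% in these data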;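 also: 0% = acetylcholine EC80 with DMSO and 100% = DMSO without agonist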
Target sequence (P08173 whole entry, looked up): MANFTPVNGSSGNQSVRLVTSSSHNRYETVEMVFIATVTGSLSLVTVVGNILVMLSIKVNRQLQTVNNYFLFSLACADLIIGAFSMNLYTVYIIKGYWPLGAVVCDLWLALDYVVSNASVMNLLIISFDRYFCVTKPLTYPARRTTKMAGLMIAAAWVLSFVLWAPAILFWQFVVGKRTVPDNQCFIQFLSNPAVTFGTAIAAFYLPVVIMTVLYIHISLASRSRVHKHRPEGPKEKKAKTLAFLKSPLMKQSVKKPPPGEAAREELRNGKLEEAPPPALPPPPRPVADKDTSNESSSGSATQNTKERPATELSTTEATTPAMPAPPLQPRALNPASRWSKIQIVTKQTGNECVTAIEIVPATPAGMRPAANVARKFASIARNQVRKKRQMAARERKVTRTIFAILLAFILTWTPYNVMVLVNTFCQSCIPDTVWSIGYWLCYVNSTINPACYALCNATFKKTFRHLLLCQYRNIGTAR
M4 ag: human M4 muscarinic receptor agonists, primary screen, CHO-K1 cells, Fluo-8 calcium fluorescence; Muscarinic acetylcholine receptor M4 (Homo sapiens), P08173; CHO-K1 hM4/Gqi5; vehicle 0%, full acetylcholine response 100%; activation, % at 3 µM; hit rate 0.14% among 360,000; AID 624127, 2012;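 active = activation above the run mean over all test wells plus 3 SD, cut at about 32% in these data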;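 also: peak over basal fluorescence ratio per well then scaled between controls; 0% = DMSO wells and 100% = acetylcholine at EC100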
CHRM5 agonist: human M5 muscarinic receptor agonists, primary screen, CHO-K1 cells, Fluo-8 calcium fluorescence; activation, % at 3 µM; hit rate 0.19% among 360,000; Muscarinic acetylcholine receptor M5 (Homo sapiens), P08912; CHO-K1 hM5 cells; 0% DMSO wells, 100% maximal acetylcholine response; AID 624037, 2012;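 active = activation above the run's mean over test compounds plus 3 SD, cut at about 23% in these data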;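 also: signal is peak over basal fluorescence ratio across the kinetic read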
M4 PAM: human M4 muscarinic receptor positive allosteric modulators, primary screen, CHO-K1 cells, Fluo-8 calcium fluorescence | Muscarinic acetylcholine receptor M4 (Homo sapiens), P08173 | CHO-K1 hM4/Gqi5, ACh EC20; 0% = ACh EC20, 100% = maximal ACh | activation, % at 3 µM | hit rate 0.4% among 360,000;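 active = activation above its plate's cutoff, the mean activation of sample wells plus 3 SD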
CHRM5 antagonist: human M5 muscarinic receptor antagonists, primary screen, CHO cells, Fluo-8 calcium fluorescence | hit rate 0.59% among 360,000 | inhibition, % at 3 µM | CHO-hM5 cells, ACh EC80;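 active = inhibition above a per-plate cutoff, the mean of that plate's test compounds plus 3 SD, cut at about 27% in these data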;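 also: 0% = acetylcholine EC80 with DMSO and 100% = DMSO without agonist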
* = called active by the depositor.

SMILES | CHRM5 PAM | CHRM4 antagonist | M4 ag | CHRM5 agonist | M4 PAM | CHRM5 antagonist
COC(=O)/C=C1\S/C(=N/NC(=O)c2ccc(OC)cc2)NC1=O | -11.7 | 1.1 | 1.7 | -1.4 | 3.5 | 30.1*
Cc1ccccc1OCCC(=O)OCC(=O)NC1CCS(=O)(=O)C1 (stereo unspecified) | 2.5 | -6.9 | 0.9 | 2.0 | 3.9 | -0.8
CCOC(=O)N1CCC(N2CCN(c3cc(C)ccc3C)CC2)CC1 | -15.9 | 14.7 | 8.4 | -7.4 | -20.1 | 55.2*
O=C(O)C1C2CCC(O2)C1C(=O)Nc1ccc(F)cc1 (stereo unspecified) | -13.5 | 0.1 | 2.9 | -3.7 | 8.5 | 35.5*
Cc1ccc(SCc2[nH]nc3c2C2(CCSCC2)C(C#N)=C(N)O3)cc1 | 3.6 | 2.9 | 3.7 | 3.2 | -1.2 | -4.9
O=C(NCc1ccccc1)C(=O)c1cn(CC(=O)N2CCOCC2)c2ccccc12 | 3.8 | -3.5 | 2.3 | 0.7 | 1.1 | 0.5
O=C(COc1ncnc2ccc(Br)cc12)NC1CCCC1 | 4.3 | -11.2 | 1.8 | 3.1 | 24.9* | -4.4
Cc1cc(C(=O)N2CCN(c3ccc([N+](=O)[O-])cc3)CC2)co1 | -6.5 | 32.9* | 17.1 | 2.0 | 41.0* | 1.4
Nc1ccc2c3c(cccc13)-c1ccccc1-2 | -31.2 | 30.6* | 31.3 | 204.7* | -5.9 | 63.1*
Cc1cccc(OCc2nc(C#N)c(N3CCCC3)o2)c1 | 21.3* | -10.8 | -0.1 | -3.7 | 2.0 | -11.5
O=S(=O)(c1ccc(Cl)c(Cl)c1)c1snnc1-c1ccccc1 | -17.1 | 40.4* | -1.9 | -8.2 | -18.8 | 10.7
Cc1cc(NC(=O)CSc2nc(C)c(C)n2CC(C)C)no1 | 2.7 | -13.3 | -0.2 | -1.1 | 5.4 | 7.8
O=C(O)CC(SCC(=O)Nc1ccccc1)C(=O)O (stereo unspecified) | 5.8 | -12.3 | 0.5 | 1.1 | 22.0* | -2.0
CCN1CCN(S(=O)(=O)c2ccc(Cl)c(C(=O)N(C)CCOc3ccc(Cl)cc3)c2)CC1 | -5.8 | -14.2 | 11.5 | 0.0 | -3.2 | 6.5
Cc1ccccc1C(=O)NC1CC2CCCC(C1)N2CC(C)C (stereo unspecified) | -8.8 | 27.4* | -0.6 | -0.5 | -11.0 | 7.5
CC1(c2ccccc2)CC(C)(C)N2C(=O)Cc3cccc1c32 (stereo unspecified) | -2.5 | 32.7* | -1.4 | -7.8 | -13.3 | 6.5
CN(C(=O)COC(=O)c1ccc2ccccc2n1)C1CCS(=O)(=O)C1 (stereo unspecified) | -6.4 | -9.0 | 1.7 | -0.9 | 14.2 | 6.4
COc1ccc(-c2cn(-c3ccc(C)cc3)c(=O)n2CC(=O)Nc2cccc(F)c2)cc1 | 25.9* | -20.3 | 1.7 | -7.7 | -0.9 | -4.4
Fc1ccc(NC(=S)NC2CCN(Cc3ccccc3)CC2)cc1 | -4.6 | 0.8 | 5.8 | -1.6 | -9.3 | -1.8
CN1C(=O)c2cccc(NC(=O)C3CCCCC3)c2C1=O | 2.6 | -10.9 | 0.1 | -1.5 | 18.9* | -3.5
O=c1c2c(nc3nc(NCc4ccc(Cl)cc4)[nH]n13)CCC2 | -6.1 | 4.6 | -0.2 | -1.8 | -8.8 | -3.6
CN(C(=O)CO/N=C/c1ccc(Cl)cc1)c1ccccc1 | -1.5 | -1.2 | 5.5 | 1.3 | 2.3 | 11.8
S=c1[nH]nc(Cc2ccccc2)n1Cc1ccco1 | -22.4 | 68.1* | -0.2 | -5.9 | -15.0 | 32.8*
CCC(C)n1c(=O)c(C(=O)Nc2ccccc2S(N)(=O)=O)c(O)c2ccccc21 (stereo unspecified) | 27.1* | -1.9 | 0.4 | -1.5 | 7.1 | -11.3
O=C1C(Cl)=C(Nc2ccc(O)cc2)C(=O)c2ccccc21 | -25.8 | 63.6* | -2.1 | -18.7 | -23.7 | 41.1*
SMILES | CHRM5 PAM | CHRM4 antagonist | M4 ag | CHRM5 agonist | M4 PAM | CHRM5 antagonist
CCOC(=O)CN(C(=O)CSc1nnc(CNc2ccc(F)cc2)o1)c1ccccc1 | -2.8 | 0.5 | 2.5 | -2.0 | 4.8 | -10.2
CCCc1cc(C(=O)NNC(=S)NC2CCCCC2)cs1 | 3.5 | 1.5 | 3.7 | -1.1 | 18.1* | 4.1
O=C(Nc1ccccc1)c1cc(C2CCCCN2S(=O)(=O)c2ccc(F)cc2F)on1 (stereo unspecified) | 0.1 | -10.4 | -0.1 | -1.6 | 1.6 | 0.3
Cc1nc2ccccn2c1-c1csc(Nc2cccc(O)c2)n1 | -14.3 | -1.8 | 13.2 | 2.6 | -10.6 | 5.6
CCOc1ccccc1N1CCN(c2ncnc3scc(-c4ccc(OC)cc4)c23)CC1 | -15.2 | 26.9* | 7.9 | -5.4 | -12.7 | 14.3
CCNC(=S)NC1CC2CCC(C1)N2Cc1ccccc1 (stereo unspecified) | -7.5 | 5.5 | 0.4 | -5.9 | -6.6 | 11.3
NC(=O)N1c2ccccc2C=Cc2ccccc21 | -1.9 | -19.2 | 1.5 | 1.1 | 6.7 | -4.3
COc1ccc(S(=O)(=O)Cc2ccc(C(=O)NCCCN(C)c3ccccc3)o2)cc1 | 0.1 | 27.7* | 7.0 | -3.0 | -16.2 | 8.0
Cc1cc(C)c(NC(=O)CSc2nc(=O)n(CCN3CCOCC3)c3c2CCC3)c(C)c1 | -1.1 | 0.9 | -0.6 | -0.2 | 0.8 | 5.4
O=C(/C(=C\c1ccccc1)c1nc2ccccc2[nH]1)c1ccc(Cl)cc1 | -3.6 | -13.0 | 2.2 | -1.9 | 0.1 | 0.0
C=CCC(CC=C)(NC(=O)c1ccccc1)c1ccccc1 | -11.1 | 5.2 | -1.6 | -7.2 | -7.5 | 5.9
CN(C)c1ccc(S(=O)(=O)N2CCCCC2)cc1NC(=O)COc1ccccc1F | -0.5 | 11.4 | 7.0 | -3.6 | -14.3 | -1.4
CCc1ccc(NC(=O)CSc2nc(=O)n(CCN(C)C)c3c2CCCC3)cc1 | 0.2 | -5.2 | 0.4 | -6.8 | -0.2 | 2.2
CC(=O)O[C@]1(C(C)=O)CC[C@H]2[C@@H]3C=C(C)C4=CC(=O)CC[C@@H]4[C@H]3CC[C@@]21C | -5.6 | 16.9 | 1.1 | -1.1 | -9.7 | 5.6
N#Cc1nc(-c2ccc(F)cc2)oc1N1CCN(C(=O)c2ccco2)CC1 | -8.7 | -12.4 | 1.3 | -3.5 | -1.9 | 12.7
O=C(CC1CCCCC1)NCc1ccccn1 | -1.5 | 0.2 | 0.1 | 2.2 | 3.5 | 6.7
Cc1ccc(S(=O)(=O)N2CCN(C(=O)CSc3ccc(F)cc3)CC2)cc1 | 19.2* | 24.0 | 15.5 | -0.2 | 31.8* | 29.0*
